According to ChEMBL document CHEMBL1124344, “5-Piperazinylalkyl-2(3H)-oxazolones with neuroleptic activity” (J Med Chem, 1989):

Legend:
Mus musculus [1] = assay: Activity of inclined screen in mouse, after 5 hour of peroral administration in mouse; type: functional; settings: po
Summary of the method: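 Male mice dosed orally (arabic gum suspension, 10 mL/kg, fasted overnight) 1 or 5 h before testing. Placed for 1 h on a wire screen bent at 60° to the horizontal. Ataxic or miorelaxed mice slide off. ED50 is the dose at which 50% of mice fall, by probit analysis. Ten animals per dose, with vehicle controls.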

Mus musculus [2] = assay: Anticonvulsant activity against electroshock-induced convulsions, after 1 hour of peroral administration in mouse; type: functional; settings: po
Summary of the method: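 Male mice given oral drug in arabic gum suspension (10 mL/kg) after overnight fast, then challenged by maximal electroshock. Protection means absence of tonic hind-limb extension. ED50 is the dose protecting 50% of mice, by probit analysis.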

Mus musculus [3] = assay: Anticonvulsant activity against electroshock-induced convulsions, after 5 hours of peroral administration in mouse; type: functional; settings: po
Summary of the method: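 Compounds were dosed as bases suspended in arabic gum at 10 mL/kg orally, after an overnight fast, with vehicle controls. Protection meant no bilateral forepaw clonic seizures or head twitches (tryptamine), or no tonic hind-limb extension (the other two). ED50 is the dose protecting 50%, by probit analysis.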

Mus musculus [4] = assay: Contractile activity in skeletal muscles, after 5 hour of peroral administration in mouse; type: functional; settings: Muscle tissue, po
Summary of the method: (§1)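 Male mice were placed for 1 h on a 60° inclined wire screen just after dosing and 4 h later. In a second test, trained mice hung by the forepaws from a horizontal 1.8 mm wire 15 cm up; normal mice touch it with a hind paw within 2 s and stay ≥1 min. ED50 is the dose making 50% fall. Dosing was oral in gum arabic suspension at 10 mL/kg after an overnight fast.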

Mus musculus [5] = assay: Lethal dose in mice by administered the compound intraperitoneally; type: functional; settings: ip
Summary of the method: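 Acute toxicity tested in mice by the intraperitoneal route. LD50 is the dose killing 50% of treated mice, computed by Finney probit analysis; values are approximate.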

Mus musculus [6] = assay: Inhibitory activity against tremorine-induced salivation, after 1 hour of peroral administration in mouse; type: functional; settings: po
Summary of the method: (§2)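 Male mice fasted overnight, dosed orally with arabic gum suspension (10 mL/kg) 1 or 5 h before test, vehicle controls included. Tremorine 20 mg/kg ip given 1 h after compounds; central (tremor) and peripheral (salivation) parasympathetic signs recorded. ED50 = dose protecting 50% of animals, by probit analysis.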

Mus musculus [7] = assay: Inhibitory activity against tremorine-induced salivation, after 5 hour of peroral administration in mouse; settings: po
Mus musculus [8] = assay: Effect on skeletal muscle tone, after 1 hour of peroral administration in mouse; type: functional; settings: Muscle tissue, po
Summary of the method: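 Male mice suspended by forepaws from a 1.8-mm wire stretched 15 cm above a plane. Trained normal mice touch the wire with a hind paw within 2 s (traction) and hang at least 1 min (suspension). Oral dosing 1 or 5 h before. ED50 is the dose making 50% of mice fall without traction and suspension.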

Mus musculus [9] = assay: Effect on skeletal muscle tone, after 5 hour of peroral administration in mouse; type: functional; settings: Muscle tissue, po; summary of the method: as §1
Rattus norvegicus [10] = assay: Antagonistic activity against apomorphine-induced stereotypy, after 5 hour of peroral administration in rats; type: functional; settings: po
Summary of the method: (§3)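 Male rats fasted overnight and given oral doses in arabic gum suspension (10 mL/kg) 1 h, or 1 and 5 h, before challenge. Apomorphine 3 mg/kg iv, with stereotypy observed 20 min later. ED50 is the dose inhibiting stereotypy in 50% of rats, per Janssen's method. Parenthetical entries give the maximal dose and percent activity.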

Rattus norvegicus [11] = assay: Inhibition against conditioned avoidance response, after 5 hour of peroral administration in rats; type: functional; settings: po
Summary of the method: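 Male rats were trained in a shuttle box to avoid grid-floor shock by crossing compartments during a warning period. Dosing was oral as a gum arabic suspension at 10 mL/kg after an overnight fast. Percent inhibition was computed against a pretraining test. ED50 is the dose giving 50% inhibition.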

Rattus norvegicus [12] = species on record: Rattus norvegicus; assay: Binding affinity against rat striatal membranes using [3H]spiroperidol as the radioligand after 15 min of incubation at 37 °C
Mus musculus [13] = assay: Inhibitory activity against tremorine-induced salivation, after 5 hour of peroral administration in mouse at a dose of 60 mg/kg; type: functional; settings: route oral; summary of the method: as §2
Mus musculus [14] = assay: Inhibitory activity against tremorine-induced tremors, after 1 hour of peroral administration in mouse at a dose of 60 mg/kg; type: functional; settings: route oral; summary of the method: as §2
Mus musculus [15] = assay: Inhibitory activity against tremorine-induced salivation, after 1 hour of peroral administration in mouse at a dose of 60 mg/kg; type: functional; settings: route oral; summary of the method: as §2
Mus musculus [16] = assay: Inhibitory activity against tremorine-induced tremors, after 5 hour of peroral administration in mouse at a dose of 60 mg/kg; type: functional; settings: route oral; summary of the method: as §2
Rattus norvegicus [17] = assay: Activity to evoke catalepsy in rats, by administering perorally; type: functional; settings: po
Summary of the method: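 Rats fasted overnight and given oral doses in arabic gum suspension (10 mL/kg), 1 h before screening or 1 and 5 h before profile testing. Forelegs placed on a horizontal bar 7 cm high, three times at 5-min intervals. Immobility of at least 15 s counts as catalepsy. ED50 is the dose giving catalepsy in 50% of rats, by probit analysis. Parenthetical entries give the maximal dose and percent activity.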

Rattus norvegicus [18] = assay: Inhibitory activity against norepinephrine-induced lethality, after 1 hour of peroral administration in rat; type: functional; settings: po
Summary of the method: (§4)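 Rats (80–90 g) dosed orally (arabic gum, 10 mL/kg) 1 or 5 h before norepinephrine 0.5 mg/kg iv, which kills unprotected rats within 30 min. ED50 is the dose protecting 50% of rats from lethality, by probit analysis.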

Rattus norvegicus [19] = assay: Inhibitory activity against norepinephrine-induced lethality, after 5 hour of peroral administration in rat; type: functional; settings: po; summary of the method: as §4
Rattus norvegicus [20] = assay: Antagonistic activity against apomorphine-induced stereotypy in rats, by administering perorally; type: functional; settings: po; summary of the method: as §3
Mus musculus [21] = assay: Inhibition of spontaneous motor activity, after 5 hour of peroral administration in mouse; type: functional; settings: po
Summary of the method: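 Mice fasted overnight, then dosed orally with compound (weighed as base) suspended in arabic gum, 10 mL/kg, with vehicle controls; 1 h pretreatment for screening tests, 1 or 5 h for others. Groups of five; locomotor activity counted 10 min in photocell activity cage, at least two groups per dose. ED50 = dose giving 50% inhibition versus controls, by probit analysis.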

Canis familiaris = assay: Antagonistic activity against apomorphine-induced emesis, after 1 hr of peroral administration in dogs; type: functional; settings: Canis lupus familiaris, po
Summary of the method: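 Male and female dogs pretreated orally, then challenged with apomorphine 0.3 mg/kg sc. Complete protection from vomiting for 30 min after apomorphine is the criterion. ED50 is the dose protecting 50% of dogs, per Janssen's method.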

Dopamine receptor = assay: Binding affinity against rat striatal membranes using [3H]spiroperidol as the radioligand, after 15 min of incubation in vitro at 37 degree C; parameters: species or system Striatum, Membrane
Summary of the method: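 Crude rat striatal membranes were stored at –80 °C, then thawed and washed. They were incubated 15 min at 37 °C with drug (10⁻¹⁰ to 10⁻⁴ M), [3H]spiroperidol 0.5 nM, 1 μM pargyline and 0.1% ascorbic acid, then filtered, washed and counted. Nonspecific binding was defined with 1 μM haloperidol. IC50 was read from the displacement curve.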

Mus musculus [22] = assay: Inhibition against apomorphine-induced turning, after 5 hour of peroral administration in mouse; type: functional; settings: po
Summary of the method: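 Mice were lesioned unilaterally with intranigrostriatal 6-hydroxydopamine (20 µg). At 7 days, strong contraversive turners 15 min after apomorphine 2 mg/kg ip were selected. A week later they were dosed orally and rechallenged. Fewer than six full rotations in 2 min counted as protection. ED50 is the dose protecting 50%.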

Mus musculus [23] = assay: Inhibitory activity against tremorine-induced salivation, after 5 hour of peroral administration in mouse at dose of 60 mg/kg; type: functional; settings: route oral; summary of the method: as §2

Structure (SMILES)	ED50 (Mus musculus [1])	ED50 (Mus musculus [2])	ED50 (Mus musculus [3])	ED50 (Mus musculus [4])	ED50 (Mus musculus [5])	ED50 (Mus musculus [6])	ED50 (Mus musculus [7])	ED50 (Mus musculus [8])	ED50 (Mus musculus [9])	ED50 (Rattus norvegicus [10])	ED50 (Rattus norvegicus [11])	IC50 (Rattus norvegicus [12])	inhibition in vivo at 60 mg/kg (Mus musculus [13])	inhibition in vivo at 60 mg/kg (Mus musculus [14])	inhibition in vivo at 60 mg/kg (Mus musculus [15])	inhibition in vivo at 60 mg/kg (Mus musculus [16])	ED50 (Rattus norvegicus [17])	ED50 (Rattus norvegicus [18])	ED50 (Rattus norvegicus [19])	ED50 (Mus musculus [21])	also measured
CN(C)CCCN1c2ccccc2Sc2ccc(Cl)cc21 [CHLORPROMAZINE]	7 mg/kg	19.2 mg/kg	10 mg/kg	10.3 mg/kg	2.7 mg/kg	2.5 mg/kg	2 mg/kg	2.7 mg/kg	7.5 mg/kg	41.6 mg/kg	10.3 mg/kg	180 nM	–	–	–	–	–	–	–	–	–
COc1ccccc1N1CCN(CCCC(=O)c2ccc(F)cc2)CC1 [FLUANISONE]	–	–	–	50 mg/kg	–	–	–	–	–	–	50 mg/kg	–	0%	0%	0%	0%	18 mg/kg	1.9 mg/kg	5.6 mg/kg	–	ED50 (Rattus norvegicus [20]): 63.2 mg/kg
O=C(CCCN1CCC(O)(c2ccc(Cl)cc2)CC1)c1ccc(F)cc1 [HALOPERIDOL]	6.5 mg/kg	1.9 mg/kg	0.38 mg/kg	15 mg/kg	0.23 mg/kg	4 mg/kg	21.6 mg/kg	17.1 mg/kg	–	1.8 mg/kg	0.32 mg/kg	10 nM	–	–	–	–	–	–	–	0.35 mg/kg	–
O=c1[nH]c(-c2ccc(F)cc2)c(CCN2CCN(c3cc(Cl)cc(Cl)c3)CC2)o1 [LODIPERONE]	–	–	–	200 mg/kg	–	–	–	–	–	106 mg/kg	6.4 mg/kg	–	0%	0%	0%	0%	–	–	–	2.5 mg/kg	ED50 (Canis familiaris): 4 mg/kg; IC50 (Dopamine receptor): 68 nM; ED50 (Mus musculus [22]): 1 mg/kg
COc1ccccc1N1CCN(CCc2oc(=O)[nH]c2-c2ccc(F)cc2)CC1 [ZOLOPERONE]	–	–	–	62.5 mg/kg	–	–	–	–	75 mg/kg	60.7 mg/kg	11.6 mg/kg	–	–	–	–	–	55.6 mg/kg	3.2 mg/kg	8.2 mg/kg	20.3 mg/kg	ED50 (Canis familiaris): 0.7 mg/kg; IC50 (Dopamine receptor): 250 nM; ED50 (Mus musculus [22]): 20 mg/kg; inhibition in vivo at 60 mg/kg (Mus musculus [23]): 0%; ED50 (Rattus norvegicus [20]): 10.4 mg/kg
